# Data taken from ChEMBL document CHEMBL1153999, “5,6-Diarylanthranilo-1,3-dinitriles as a new class of antihyperglycemic agents” (Bioorg Med Chem Lett, 2009).
# Activity calls are given as the source filed them. No cut-off for these calls is given here.
# Tests used:
# [1] = biological target: Maltase-glucoamylase (Homo sapiens) (UniProt O43451); assay: Inhibition of alpha-glucosidase at 100 uM
# Outline: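 Purified α-glucosidase (0.1 mg/mL) was assayed in 67 mM sodium phosphate (pH 6.8) with 1.0 mg/mL glutathione, 1 mL. The reaction was started with 3.0 mg/mL pNPG and followed at 405 nm every 30 s for 3 min.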
# [2] = biological target: T1, Tyrosine-protein phosphatase non-receptor type 1 (Homo sapiens) (UniProt P18031); assay: Inhibition of PTP1B at 100 uM
# T1 sequence (whole entry): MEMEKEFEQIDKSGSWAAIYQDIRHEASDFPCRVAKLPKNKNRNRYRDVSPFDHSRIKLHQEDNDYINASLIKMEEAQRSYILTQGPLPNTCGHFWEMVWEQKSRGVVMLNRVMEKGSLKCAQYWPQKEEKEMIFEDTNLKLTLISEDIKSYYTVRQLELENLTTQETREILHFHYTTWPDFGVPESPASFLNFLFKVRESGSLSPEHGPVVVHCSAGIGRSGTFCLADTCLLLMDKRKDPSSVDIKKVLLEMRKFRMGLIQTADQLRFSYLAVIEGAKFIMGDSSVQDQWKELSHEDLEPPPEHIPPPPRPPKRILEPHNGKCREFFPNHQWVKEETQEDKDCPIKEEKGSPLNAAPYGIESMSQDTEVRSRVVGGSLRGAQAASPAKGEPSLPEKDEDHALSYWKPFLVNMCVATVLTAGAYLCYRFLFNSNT
# Outline: (§1)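 The PTP-1B assay used 10 mM pNPP in 50 mM HEPES (pH 7.0) with 1 mM DTT and 2 mM EDTA, 1.0 mL, 37 °C for 30 min. It was stopped with 0.1 N NaOH and read at 410 nm. p-Nitrophenolate was calculated with ε 1.78 × 10⁴ M⁻¹ cm⁻¹. Sodium vanadate was the reference.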
# [3] = biological target: T2, Glucose-6-phosphatase catalytic subunit 1 (Homo sapiens) (UniProt P35575); assay: Inhibition of glucose-6-phosphatase at 100 uM
# T2 sequence (whole entry): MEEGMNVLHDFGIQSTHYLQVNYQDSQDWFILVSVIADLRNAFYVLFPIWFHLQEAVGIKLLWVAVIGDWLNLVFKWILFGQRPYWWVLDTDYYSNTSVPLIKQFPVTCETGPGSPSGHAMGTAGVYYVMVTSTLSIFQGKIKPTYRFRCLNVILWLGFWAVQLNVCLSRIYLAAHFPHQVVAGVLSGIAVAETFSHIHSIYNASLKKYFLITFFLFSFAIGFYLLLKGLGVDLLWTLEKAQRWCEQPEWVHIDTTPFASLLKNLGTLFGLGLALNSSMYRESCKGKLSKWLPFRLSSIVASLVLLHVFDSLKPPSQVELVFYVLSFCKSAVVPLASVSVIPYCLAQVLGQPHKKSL
# Outline: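 Compound was preincubated 10 min with glucose-6-phosphatase in 1.0 mL of 0.3 M citrate (pH 6.0), 28 mM EDTA, 14 mM NaF and 200 mM glucose-6-phosphate. The mixture was incubated 30 min at 37 °C and stopped with 10% TCA. Released Pi in the supernatant was measured by Taussky–Shorr; activity is µmol Pi/min/mg protein.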
# [4] = test system: Glycogen phosphorylase; assay: Inhibition of glycogen phosphorylase at 100 uM
# [5] = biological target: T3, Tyrosine-protein phosphatase non-receptor type 1 (Homo sapiens, UniProt P18031); assay: Inhibition of PTP1B; outline: as §1
# T3 sequence (P18031 whole entry): T1 sequence (whole entry)
# [6] = test system: Rattus norvegicus; assay: Antihyperglycemic activity in Sprague-Dawley rat assessed as inhibition of streptozotocin-induced increase in blood glucose level at 100 mg/kg, po after 5 hrs; type: functional; design: scale not given: the % may be the effect or the level left
# Outline: (§2)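 Overnight-fasted male Sprague–Dawley rats were made diabetic with streptozotocin 60 mg/kg ip in 100 mM citrate (pH 4.5). Rats with glucose >10 mM at 48 h and a baseline of 140–270 mg/dL were used, 5 per group. Test suspension or 1% gum acacia vehicle was given orally, then sucrose 2.5 g/kg orally 30 min later. Glucose was read at 30–1440 min; % activity is from AUC versus vehicle (Dunnett test).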
# [7] = test system: Rattus norvegicus; assay: Toxicity in Sprague-Dawley rat up to 250 mg/kg, po; type: organism-based; design: dose 250 mg/kg, route oral; conditions: in vivo
# [8] = Solubility in triple distilled water; type: physicochemical
# [9] = test system: Rattus norvegicus; assay: Antihyperglycemic activity in Sprague-Dawley rat assessed as inhibition of streptozotocin-induced increase in blood glucose level at 100 mg/kg, po after 24 hrs; type: functional; design: scale not given: the % may be the effect or the level left; outline: as §2
# [10] = biological target: Glycogen phosphorylase; assay: Inhibition of glycogen phosphorylase
# Sequence of Maltase-glucoamylase (Homo sapiens) (O43451 whole entry, looked up): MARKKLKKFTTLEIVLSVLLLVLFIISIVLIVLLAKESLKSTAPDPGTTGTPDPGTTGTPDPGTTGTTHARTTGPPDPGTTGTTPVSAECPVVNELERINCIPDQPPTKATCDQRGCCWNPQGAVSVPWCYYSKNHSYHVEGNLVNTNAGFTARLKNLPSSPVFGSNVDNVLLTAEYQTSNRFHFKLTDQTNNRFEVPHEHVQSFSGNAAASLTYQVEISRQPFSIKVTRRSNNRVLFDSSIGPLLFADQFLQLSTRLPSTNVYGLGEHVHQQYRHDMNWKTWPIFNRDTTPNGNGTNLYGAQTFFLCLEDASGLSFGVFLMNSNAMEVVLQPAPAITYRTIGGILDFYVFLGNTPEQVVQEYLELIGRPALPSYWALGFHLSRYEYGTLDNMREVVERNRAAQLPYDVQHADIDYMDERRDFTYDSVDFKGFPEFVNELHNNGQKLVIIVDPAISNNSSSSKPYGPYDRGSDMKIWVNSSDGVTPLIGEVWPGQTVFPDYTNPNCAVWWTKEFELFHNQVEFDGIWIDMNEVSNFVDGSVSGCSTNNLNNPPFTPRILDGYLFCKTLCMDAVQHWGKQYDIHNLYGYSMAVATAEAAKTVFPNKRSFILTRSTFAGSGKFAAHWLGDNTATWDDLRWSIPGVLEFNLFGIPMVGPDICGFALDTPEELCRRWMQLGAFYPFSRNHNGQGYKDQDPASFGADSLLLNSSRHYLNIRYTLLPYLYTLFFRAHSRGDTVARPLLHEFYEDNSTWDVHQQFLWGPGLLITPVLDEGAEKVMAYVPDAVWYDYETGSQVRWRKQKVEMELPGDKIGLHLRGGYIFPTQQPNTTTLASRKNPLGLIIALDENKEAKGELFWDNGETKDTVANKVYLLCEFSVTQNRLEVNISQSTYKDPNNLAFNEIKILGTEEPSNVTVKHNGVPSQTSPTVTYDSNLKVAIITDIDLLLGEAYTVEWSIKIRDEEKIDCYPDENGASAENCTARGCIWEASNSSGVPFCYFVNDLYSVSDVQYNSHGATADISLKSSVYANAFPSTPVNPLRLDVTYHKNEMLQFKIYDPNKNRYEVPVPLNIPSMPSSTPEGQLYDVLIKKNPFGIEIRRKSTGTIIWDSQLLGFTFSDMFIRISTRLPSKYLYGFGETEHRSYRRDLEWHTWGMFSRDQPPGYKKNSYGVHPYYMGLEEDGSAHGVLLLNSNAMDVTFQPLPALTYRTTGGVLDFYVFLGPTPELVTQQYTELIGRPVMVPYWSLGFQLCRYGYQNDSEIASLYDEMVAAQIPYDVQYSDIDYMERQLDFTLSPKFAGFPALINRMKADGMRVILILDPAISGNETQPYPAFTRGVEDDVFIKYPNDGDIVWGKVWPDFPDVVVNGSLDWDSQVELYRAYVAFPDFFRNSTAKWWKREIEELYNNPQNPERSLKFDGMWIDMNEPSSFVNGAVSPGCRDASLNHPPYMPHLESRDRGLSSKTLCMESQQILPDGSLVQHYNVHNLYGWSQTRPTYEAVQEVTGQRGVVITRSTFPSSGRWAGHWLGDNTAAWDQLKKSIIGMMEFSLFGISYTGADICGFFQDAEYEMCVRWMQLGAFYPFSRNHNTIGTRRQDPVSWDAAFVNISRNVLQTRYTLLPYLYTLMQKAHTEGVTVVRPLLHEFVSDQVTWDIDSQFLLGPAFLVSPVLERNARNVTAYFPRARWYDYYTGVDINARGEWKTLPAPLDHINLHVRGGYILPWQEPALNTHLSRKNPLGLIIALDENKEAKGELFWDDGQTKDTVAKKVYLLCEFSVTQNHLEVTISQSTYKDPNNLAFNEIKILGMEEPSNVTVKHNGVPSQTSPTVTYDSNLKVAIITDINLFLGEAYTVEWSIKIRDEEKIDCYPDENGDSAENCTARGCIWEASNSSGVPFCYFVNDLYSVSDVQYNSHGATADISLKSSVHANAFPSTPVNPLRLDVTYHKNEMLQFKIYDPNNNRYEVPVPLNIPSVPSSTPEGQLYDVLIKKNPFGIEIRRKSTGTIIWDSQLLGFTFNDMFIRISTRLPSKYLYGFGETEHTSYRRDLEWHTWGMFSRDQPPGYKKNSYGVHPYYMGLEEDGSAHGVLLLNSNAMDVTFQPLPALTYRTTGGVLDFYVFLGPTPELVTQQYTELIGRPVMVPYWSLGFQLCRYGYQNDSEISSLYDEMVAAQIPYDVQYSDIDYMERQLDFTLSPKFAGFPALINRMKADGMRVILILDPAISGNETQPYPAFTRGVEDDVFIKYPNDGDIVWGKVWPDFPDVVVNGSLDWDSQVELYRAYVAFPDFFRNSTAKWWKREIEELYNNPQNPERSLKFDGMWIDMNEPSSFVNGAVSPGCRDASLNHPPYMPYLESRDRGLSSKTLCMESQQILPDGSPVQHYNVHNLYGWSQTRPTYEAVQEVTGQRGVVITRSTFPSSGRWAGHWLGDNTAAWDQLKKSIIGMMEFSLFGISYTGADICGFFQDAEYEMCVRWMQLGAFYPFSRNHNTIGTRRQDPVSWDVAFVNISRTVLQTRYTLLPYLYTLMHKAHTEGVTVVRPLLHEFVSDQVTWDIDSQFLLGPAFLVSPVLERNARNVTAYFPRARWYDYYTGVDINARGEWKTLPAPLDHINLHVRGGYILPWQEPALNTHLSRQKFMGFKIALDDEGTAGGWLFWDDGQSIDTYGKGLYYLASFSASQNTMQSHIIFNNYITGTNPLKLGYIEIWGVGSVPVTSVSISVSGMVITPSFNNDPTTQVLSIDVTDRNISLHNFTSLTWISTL
Structure (SMILES),inhibition [1],inhibition [2],inhibition [3] [%],inhibition [4],IC50 [5] [µM],solubility [8] [µg/mL],IC50 [10] [µM],Activity [6] [%],Activity [7],Activity [9] [%]
COc1ccc(-c2c(C#N)c(N)c(C#N)c(SC)c2-c2ccc(OC)c(OC)c2)cc1,25.9%,30.7%,0.3,13.8%,–,–,–,–,–,–
COc1ccc(-c2c(C#N)c(N)c(C#N)c(SC)c2-c2ccc(F)cc2)c(OC)c1,11.5%,28.2%,1.9,74.3%,–,–,79,–,–,–
COc1ccc(-c2c(C)c(N3CCCCC3)c(C#N)c(N)c2C#N)cc1,–,inactive,33.3,15.7%,–,–,–,–,–,–
COc1ccc(-c2c(C#N)c(N)c(C#N)c(SC)c2-c2ccc(OC)cc2)cc1,14.4%,76.9%,5.5,6.9%,72,–,–,17.5,Non-toxic,17.6
COc1ccc(-c2c(C)c(C#N)c(N)c(C#N)c2SC)cc1OC,6.7%,0%,6.1,10%,–,–,–,–,–,–
Cc1c(-c2ccccc2)c(C#N)c(N)c(C#N)c1N1CCCCC1,–,31.1%,38.2,4.7%,–,–,–,–,–,–
CN(C)C(=N)NC(=N)N [METFORMIN],–,–,–,–,–,–,–,20.9,–,21.9
COc1ccc(-c2c(C)c(C#N)c(N)c(C#N)c2SC)c(OC)c1,10.5%,25.6%,0.08,50%,–,–,–,–,–,–
COc1ccc(-c2c(C#N)c(N)c(C#N)c(SC)c2-c2ccc(F)cc2)cc1,13.4%,48.8%,5.5,inactive,–,–,–,22.1,–,25.2
Cc1c(-c2ccccc2)c(C#N)c(N)c(C#N)c1N1CCC(C)CC1,–,inactive,10.9,2.3%,–,–,–,–,–,–

# Further lines, with some results ahead:
inhibition [1],inhibition [2],inhibition [3] [%],inhibition [4],IC50 [5] [µM],solubility [8] [µg/mL],IC50 [10] [µM],Structure (SMILES),Activity [6] [%],Activity [7],Activity [9] [%]
10.5%,81.6%,7.4,inactive,58,0.13,–,CSc1c(C#N)c(N)c(C#N)c(-c2ccccc2)c1-c1ccccc1,24.1,Non-toxic,28.1
17.3%,0%,12.3,37.5%,–,–,–,COc1ccc(-c2c(C)c(SC)c(C#N)c(N)c2C#N)cc1,–,–,–
17.3%,3.6%,41.8,5%,–,–,–,CSc1c(C#N)c(N)c(C#N)c(C)c1-c1ccc(F)cc1,–,–,–
5.7%,61.5%,6.8,37.9%,86,–,–,COc1ccc(-c2c(C#N)c(N)c(C#N)c(SC)c2-c2ccccc2)cc1,26.5,Non-toxic,36.9
22.1%,58.5%,14.4,55%,–,–,–,CSc1c(C#N)c(N)c(C#N)c(C)c1-c1ccc(C(F)(F)F)cc1,–,–,–
–,–,24.5,11.6%,–,–,–,CSc1c(C#N)c(N)c(C#N)c(Cc2ccccc2)c1-c1ccccc1,–,–,–
inactive,40.2%,8.2,20%,–,–,–,CSc1c(C#N)c(N)c(C#N)c(C)c1-c1ccccc1F,–,–,–
6.7%,7.3%,19.3,12.5%,–,–,–,CSc1c(C)c(-c2ccc(Cl)cc2)c(C#N)c(N)c1C#N,–,–,–
6.7%,inactive,0.96,45%,–,–,–,CSc1c(C)c(-c2ccccc2)c(C#N)c(N)c1C#N,–,–,–
